Bounds are passed on as bounds.

The target in assay [1] is T1, Androgen receptor (Rattus norvegicus) (UniProt P15207).
T1 sequence (whole entry): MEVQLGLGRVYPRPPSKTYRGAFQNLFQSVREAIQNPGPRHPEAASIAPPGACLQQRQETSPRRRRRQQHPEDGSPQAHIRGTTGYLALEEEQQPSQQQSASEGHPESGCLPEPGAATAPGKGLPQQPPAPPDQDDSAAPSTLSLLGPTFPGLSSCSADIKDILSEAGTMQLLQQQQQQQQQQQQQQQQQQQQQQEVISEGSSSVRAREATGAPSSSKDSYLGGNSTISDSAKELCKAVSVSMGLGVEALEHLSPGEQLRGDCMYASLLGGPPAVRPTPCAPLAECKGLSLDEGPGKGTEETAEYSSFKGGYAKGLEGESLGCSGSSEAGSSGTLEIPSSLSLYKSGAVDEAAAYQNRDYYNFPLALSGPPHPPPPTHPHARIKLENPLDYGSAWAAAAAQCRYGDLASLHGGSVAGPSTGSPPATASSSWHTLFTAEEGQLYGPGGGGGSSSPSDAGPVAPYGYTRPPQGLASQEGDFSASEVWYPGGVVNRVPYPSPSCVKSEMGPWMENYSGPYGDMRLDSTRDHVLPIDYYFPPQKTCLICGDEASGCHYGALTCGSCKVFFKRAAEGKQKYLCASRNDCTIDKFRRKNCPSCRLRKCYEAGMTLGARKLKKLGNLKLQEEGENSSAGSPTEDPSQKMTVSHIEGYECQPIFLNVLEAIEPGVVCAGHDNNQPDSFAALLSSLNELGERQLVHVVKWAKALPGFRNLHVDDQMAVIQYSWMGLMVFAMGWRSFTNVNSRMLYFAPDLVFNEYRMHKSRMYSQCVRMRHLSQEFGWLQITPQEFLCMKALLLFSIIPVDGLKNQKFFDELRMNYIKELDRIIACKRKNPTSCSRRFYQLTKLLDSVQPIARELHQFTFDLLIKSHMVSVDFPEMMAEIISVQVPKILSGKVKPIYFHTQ
The experiment in a line: Relative binding affinity for androgen receptor of rat prostate cytosol, displacement of [3H]R-1881 over 2 hr at 0C. A digest of the protocol: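 Prostate from male Sprague–Dawley rats (140–160 g) castrated 24 h earlier, homogenised 1/5 w/v. Cytosol incubated with 2.5 nM [3H]R 1881 for 2 h at 0 °C with 0–2500 nM competitor. […] by dextran-coated charcoal (10 min, 0–4 °C; 800g). RBA is the ratio of 50%-displacing concentrations × 100, relative to testosterone.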
A general note: Loss of bound radioactivity is the signal in a displacement assay; it reports binding, not function.

Assay [2] concerns the target T2, Estrogen receptor (Mus musculus) (UniProt O08537+P19785). Briefly: Relative binding affinity for Estrogen receptor of mouse uterus cytosol, displacement of [3H]estradiol over 2 hr at 0C. It is filed as protein assay. The method in brief:
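Cytosol from uteri of 18-day-old female Swiss mice (homogenised 1/50 w/v), incubated with 5 nM [3H]estradiol for 2 h at 0 °C with 0–2500 nM unlabeled competitor. Bound ligand separated by dextran-coated charcoal, 10 min at 0–4 °C, then centrifuged at 800g. RBA = (50%-displacing concentration of unlabeled estradiol / that of competitor) × 100. Mean of ≥3 experiments or 2 concordant.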

The target in assay [3] is T3, Glucocorticoid receptor (Rattus norvegicus) (UniProt P06536).
T3 sequence (whole entry): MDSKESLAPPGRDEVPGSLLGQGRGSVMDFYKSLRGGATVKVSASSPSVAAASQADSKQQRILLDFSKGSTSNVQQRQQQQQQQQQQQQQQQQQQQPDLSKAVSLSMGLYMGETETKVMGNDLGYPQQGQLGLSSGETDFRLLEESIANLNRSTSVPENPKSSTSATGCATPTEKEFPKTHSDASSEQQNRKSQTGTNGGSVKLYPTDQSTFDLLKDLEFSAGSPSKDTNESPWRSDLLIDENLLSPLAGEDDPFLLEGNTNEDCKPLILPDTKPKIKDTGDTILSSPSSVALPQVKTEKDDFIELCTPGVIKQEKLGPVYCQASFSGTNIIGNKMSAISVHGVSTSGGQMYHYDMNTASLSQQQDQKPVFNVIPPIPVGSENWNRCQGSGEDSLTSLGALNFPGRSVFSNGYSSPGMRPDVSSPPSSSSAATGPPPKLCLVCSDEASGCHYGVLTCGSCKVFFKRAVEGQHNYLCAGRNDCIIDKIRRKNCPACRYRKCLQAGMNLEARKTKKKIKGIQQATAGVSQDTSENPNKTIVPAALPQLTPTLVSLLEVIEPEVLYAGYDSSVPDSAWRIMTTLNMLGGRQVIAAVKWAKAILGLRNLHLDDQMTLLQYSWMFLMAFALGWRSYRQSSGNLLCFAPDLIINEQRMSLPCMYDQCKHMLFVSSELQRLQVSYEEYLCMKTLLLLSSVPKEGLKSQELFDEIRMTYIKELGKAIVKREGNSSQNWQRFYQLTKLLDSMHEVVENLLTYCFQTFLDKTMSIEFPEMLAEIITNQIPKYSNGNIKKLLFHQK
The experiment in a line: Relative binding affinity for glucocorticoid receptor of rat liver cytosol, displacement of [3H]dexamethasone over 4 hr at 0C. The method in brief: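 Rats (male Sprague–Dawley, 140–160 g) adrenalectomized 4–7 days earlier. Perfused liver homogenised 1/10 in Tris-sucrose buffer and spun at 105000g for 60 min at 4 °C. Cytosol incubated with 5 nM [3H]dexamethasone for 4 h at 0 °C with 0–2500 nM competitor. Dextran-charcoal separation used. RBA relative to dexamethasone = 100.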

The target in assay [4] is T4, Mineralocorticoid receptor (Rattus norvegicus) (UniProt P22199).
T4 sequence (whole entry): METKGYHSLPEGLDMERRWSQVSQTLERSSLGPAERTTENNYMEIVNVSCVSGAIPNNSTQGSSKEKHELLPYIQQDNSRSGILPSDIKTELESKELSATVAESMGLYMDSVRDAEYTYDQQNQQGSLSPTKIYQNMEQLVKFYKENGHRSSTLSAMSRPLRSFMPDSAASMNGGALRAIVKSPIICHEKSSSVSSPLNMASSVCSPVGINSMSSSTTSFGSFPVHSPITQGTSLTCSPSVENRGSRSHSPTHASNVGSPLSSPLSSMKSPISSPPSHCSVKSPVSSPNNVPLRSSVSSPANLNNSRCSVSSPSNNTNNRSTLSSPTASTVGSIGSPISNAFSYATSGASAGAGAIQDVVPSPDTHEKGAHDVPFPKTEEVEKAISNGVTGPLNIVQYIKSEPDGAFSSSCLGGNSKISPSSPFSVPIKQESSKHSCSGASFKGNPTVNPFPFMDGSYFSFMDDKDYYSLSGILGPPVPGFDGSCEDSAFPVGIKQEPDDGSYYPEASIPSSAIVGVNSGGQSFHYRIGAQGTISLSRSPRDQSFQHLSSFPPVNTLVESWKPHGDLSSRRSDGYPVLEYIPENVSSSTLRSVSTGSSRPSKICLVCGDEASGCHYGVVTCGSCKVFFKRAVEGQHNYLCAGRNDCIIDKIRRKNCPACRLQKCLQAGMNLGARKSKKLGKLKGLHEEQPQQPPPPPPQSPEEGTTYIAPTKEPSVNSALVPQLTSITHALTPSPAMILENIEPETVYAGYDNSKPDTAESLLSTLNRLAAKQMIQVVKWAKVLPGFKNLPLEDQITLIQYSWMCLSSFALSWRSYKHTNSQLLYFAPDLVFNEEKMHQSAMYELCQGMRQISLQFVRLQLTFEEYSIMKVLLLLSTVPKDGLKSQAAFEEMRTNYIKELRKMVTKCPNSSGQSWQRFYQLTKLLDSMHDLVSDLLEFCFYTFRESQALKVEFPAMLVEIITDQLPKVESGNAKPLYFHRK
Briefly: Relative binding affinity for mineralocorticoid receptor of rat kidney homogenates, displacement of [3H]aldosterone over 30 min at 25 degree C. The method in brief: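 Perfused kidneys from adrenalectomized (4–7 days) male Sprague–Dawley rats homogenised 1/3 in Krebs-Ringer phosphate buffer. Homogenate incubated with 2.5 nM [3H]aldosterone for 30 min at 25 °C with 0–2500 nM competitor, then centrifuged at 800g for 10 min at 0 °C. Bound ligand measured by dextran-charcoal. RBA relative to aldosterone = 100.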

The target of assay [5] is T5, Progesterone receptor (Oryctolagus cuniculus) (UniProt P06186).
T5 sequence (whole entry): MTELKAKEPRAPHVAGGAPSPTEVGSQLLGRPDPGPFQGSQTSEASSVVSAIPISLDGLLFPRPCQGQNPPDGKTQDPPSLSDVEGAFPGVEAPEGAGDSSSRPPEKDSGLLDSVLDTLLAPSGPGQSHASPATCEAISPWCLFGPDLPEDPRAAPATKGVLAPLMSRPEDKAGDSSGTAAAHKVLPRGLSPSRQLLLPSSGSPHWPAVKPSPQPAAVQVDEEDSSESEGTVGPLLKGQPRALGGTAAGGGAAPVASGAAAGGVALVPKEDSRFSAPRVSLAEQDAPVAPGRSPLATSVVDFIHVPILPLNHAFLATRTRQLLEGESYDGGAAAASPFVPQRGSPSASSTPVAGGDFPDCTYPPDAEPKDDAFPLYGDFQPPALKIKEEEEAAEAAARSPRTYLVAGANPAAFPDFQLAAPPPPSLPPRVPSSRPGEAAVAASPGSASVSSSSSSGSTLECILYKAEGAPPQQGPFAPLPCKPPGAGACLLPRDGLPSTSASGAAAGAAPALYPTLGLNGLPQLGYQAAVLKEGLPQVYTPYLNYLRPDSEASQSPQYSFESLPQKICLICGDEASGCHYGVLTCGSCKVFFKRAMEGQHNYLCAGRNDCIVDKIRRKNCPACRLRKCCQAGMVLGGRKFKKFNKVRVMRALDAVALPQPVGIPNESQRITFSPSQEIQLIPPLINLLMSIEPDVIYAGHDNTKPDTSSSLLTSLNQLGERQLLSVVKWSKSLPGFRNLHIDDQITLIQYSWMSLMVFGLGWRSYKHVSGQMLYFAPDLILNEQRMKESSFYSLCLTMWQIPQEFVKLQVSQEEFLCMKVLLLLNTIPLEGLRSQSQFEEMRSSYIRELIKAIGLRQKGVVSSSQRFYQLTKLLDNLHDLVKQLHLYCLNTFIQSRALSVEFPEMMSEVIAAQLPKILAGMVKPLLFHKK
The experiment in a line: Relative binding affinity for Progesterone receptor of rabbit uterus cytosol, displacement of [3H]R5020 over 24 hr at 0C. A digest of the protocol:
(§1)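 Uteri from estrogen-primed female New Zealand rabbits (1 kg, 50–55 days old) homogenised 1/50 in 10 mM Tris-HCl pH 7.4, 0.25 M sucrose. Cytosol spun at 105000g for 60 min at 4 °C, then incubated with 2.5 nM [3H]R 5020 for 24 h at 0 °C with 0–2500 nM competitor. Bound ligand taken by dextran-charcoal. RBA taken relative to progesterone.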

Assay [6] deals with T3, Glucocorticoid receptor (Rattus norvegicus).
For assay [7], the target named is T5, Progesterone receptor (Oryctolagus cuniculus). The experiment in a line: Binding affinity to Steroid Hormone Receptor was determined using [6,7-3H]R5020 as radioligand. A digest of the protocol: as §1
Assay [8] addresses T4, Mineralocorticoid receptor (Rattus norvegicus). The experiment in a line: Binding affinity to Steroid Hormone Receptor was determined using [1,2-3 H]aldosterone as radioligand. The method in brief:
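Rats were male Sprague–Dawley, 140–160 g, adrenalectomized 4–7 days. Perfused kidney was homogenized 1/3 (w/v) in Krebs-Ringer phosphate buffer. Homogenate was incubated with 2.5 nM [3H]aldosterone for 30 min at 25 °C with 0–2500 nM competitor, then spun at 800g for 10 min at 0 °C. Bound ligand was separated by dextran-coated charcoal. RBA = 100 × ratio of the 50%-displacing concentrations, with aldosterone set at 100.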

Assay [9] concerns the target T1, Androgen receptor (Rattus norvegicus). The experiment in a line: Binding affinity to Steroid Hormone Receptor was determined using [6,7-3H] R 1881 as radioligand. To be noted: tested as the 3H-labelled form. A digest of the protocol: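 Prostate was taken from male Sprague–Dawley rats (140–160 g) castrated 24 h before and homogenized 1/5 (w/v). Cytosol was incubated with 2.5 nM [3H]R 1881 for 2 h at 0 °C with 0–2500 nM unlabeled competitor. Free ligand was removed with DCC (0.625% dextran–1.25% charcoal, 10 min, 0–4 °C, 800g spin). RBA is relative to testosterone = 100. Values are means of ≥3 experiments (SEM) or of two.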

Assay [10] concerns the target T2, Estrogen receptor (Mus musculus). The experiment in a line: Binding affinity to Steroid Hormone Receptor was determined using [6,7-3H]estradiol as radioligand. It is filed as protein assay. To be noted: tested as the 3H-labelled form. A digest of the protocol:
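Uteri came from 18-day-old female Swiss mice and were homogenized 1/50 (w/v). Uterine cytosol was labeled with 5 nM [3H]estradiol for 2 h at 0 °C with 0–2500 nM competing steroid. Bound radioactivity was measured after dextran-coated charcoal treatment and an 800g centrifugation. The 50%-inhibition concentrations gave RBA × 100 relative to estradiol (100). Results are means of ≥3 or two experiments.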

T2 sequence (O08537 whole entry, looked up): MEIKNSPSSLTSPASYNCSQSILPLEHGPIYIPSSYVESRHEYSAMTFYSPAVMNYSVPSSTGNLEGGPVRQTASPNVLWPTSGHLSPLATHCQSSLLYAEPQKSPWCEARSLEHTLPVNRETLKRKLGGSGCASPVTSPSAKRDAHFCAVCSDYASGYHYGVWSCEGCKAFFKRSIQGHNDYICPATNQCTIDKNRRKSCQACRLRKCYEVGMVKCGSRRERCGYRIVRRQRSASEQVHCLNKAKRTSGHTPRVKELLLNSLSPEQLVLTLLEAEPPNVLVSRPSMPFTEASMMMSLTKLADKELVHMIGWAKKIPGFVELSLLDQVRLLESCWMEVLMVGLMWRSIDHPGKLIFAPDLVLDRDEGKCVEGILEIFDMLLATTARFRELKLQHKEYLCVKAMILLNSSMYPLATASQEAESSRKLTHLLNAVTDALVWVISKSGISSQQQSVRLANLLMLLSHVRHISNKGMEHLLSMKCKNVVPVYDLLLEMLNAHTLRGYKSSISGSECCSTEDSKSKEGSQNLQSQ
T2 sequence (P19785 whole entry, looked up): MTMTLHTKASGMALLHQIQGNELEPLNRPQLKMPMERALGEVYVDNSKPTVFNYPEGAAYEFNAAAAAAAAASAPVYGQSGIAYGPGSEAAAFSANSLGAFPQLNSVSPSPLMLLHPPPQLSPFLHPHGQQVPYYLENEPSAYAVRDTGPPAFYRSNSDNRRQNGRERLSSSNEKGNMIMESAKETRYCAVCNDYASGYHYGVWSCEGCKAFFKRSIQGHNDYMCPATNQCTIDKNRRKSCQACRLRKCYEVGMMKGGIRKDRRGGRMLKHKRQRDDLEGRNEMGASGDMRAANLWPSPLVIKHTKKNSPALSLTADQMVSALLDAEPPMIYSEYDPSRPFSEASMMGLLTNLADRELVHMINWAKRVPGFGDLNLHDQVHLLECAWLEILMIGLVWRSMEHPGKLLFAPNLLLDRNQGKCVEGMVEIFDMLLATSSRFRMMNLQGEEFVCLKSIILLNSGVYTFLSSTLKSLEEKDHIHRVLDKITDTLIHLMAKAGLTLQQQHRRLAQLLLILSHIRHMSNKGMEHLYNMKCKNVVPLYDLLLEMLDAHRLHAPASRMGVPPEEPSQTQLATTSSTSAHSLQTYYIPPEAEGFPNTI

`CC12CCC(=O)C=C1CCC1C2CCC2(C)C1C[C@H]([Se]c1ccccc1)C2O` (stereo not given in full): the RBA in [1] is 1.9; in assay [2], < 0.1; in assay [3], < 0.1; in [4] it was < 0.1; in assay [5] it was < 0.1.

`CC12CCC(=O)C=C1CCC1C2CCC2(C)C1C[C@@H]([Se]c1ccccc1)C2O` (stereo not given in full): the RBA in assay [1] is 0.33; in assay [2] it was < 0.1; in assay [3] it was 0.23; in [4], 0.15; in assay [5], 0.8.

With `CC12CCC(=O)C=C1CCC1C2CCC2(C)C1CC[C@@H]2C(=O)C[Se]c1ccccc1` (stereo not given in full), the RBA in assay [1] was 1.7; in assay [2], < 0.1; in [3] it was 0.6; in [4], 2.1; in assay [5], 59.

With `CC(=O)[C@@]1([Se]c2ccccc2)CCC2C3CCC4=CC(=O)CCC4(C)C3CCC21C` (stereo not given in full), the RBA was < 0.1 in [1]; < 0.1 in [2]; < 0.1 in [3]; 0.23 in assay [4]; 2.1 in assay [5].

Consider `C[C@@H]1C[C@H]2[C@@H]3CCC4=CC(=O)C=C[C@]4(C)[C@@]3(F)[C@@H](O)C[C@]2(C)[C@@]1(O)C(=O)CO`, for which, in [6], the Specific activity was 26 Ci mM-1.

`C[C@]1(O)CC[C@H]2[C@@H]3CCC4=CC(=O)CCC4=C3C=C[C@@]21C`: the Specific activity in assay [7] was 56 Ci mM-1.

As to `C[C@]12CC[C@@H]3c4ccc(O)cc4CC[C@H]3[C@@H]1CC[C@@H]2O`, the Specific activity in assay [8] was 50 Ci mM-1.

Turning to `CC12CCC(=O)C=C1CCC1C2C2CC3(C(O)O2)C(C(=O)CO)CCC13` (stereo not given), the Specific activity in assay [9] was 53 Ci mM-1.

As to `CCC(=O)[C@@]1(C)CC[C@H]2[C@@H]3CCC4=CC(=O)CCC4=C3CCC21C` (stereo not given in full), in assay [10], the Specific activity is 57 Ci mM-1.

The values above are taken from ChEMBL document CHEMBL1121469, “Synthesis and biochemical screening of phenylselenium-substituted steroid hormones” (J Med Chem, 1980).
